Measured values taken from ChEMBL document CHEMBL3593207, “Imidazole clubbed 1,3,4-oxadiazole derivatives as potential antifungal agents” (2015).
Values after ≈ are worked out from the molar mass of the structure shown.

Experiments:
Type in all cases: functional
Candida tropicalis [1] = assay: Antifungal activity against clinical isolates of Candida tropicalis 2029 at half MIC after 48 hrs by disc diffusion assay
Procedure, shortened: (§1)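 Cells (10^3 cells ml−1) grown in YPD were mixed into molten agar (~40 °C) and poured into 100-mm plates. Filter discs (4 mm) were spotted with 10 µl of compound at 1/2 × MIC, MIC or 2 × MIC. Fluconazole and 1% DMSO were the controls. Plates were incubated at 37 °C for 48 h and inhibition zone diameters recorded in mm.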

Candida tropicalis [2] = assay: Inhibition of ergosterol biosynthesis in Candida tropicalis 2029 assessed as ergosterol content at MIC after 16 hrs by spectrophotometer analysis; set-up: scale not given: the % may be the effect or the level left
Procedure, shortened: (§2)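 Cells were pelleted and washed, and wet weight taken. Pellets were saponified in 25% alcoholic KOH at 85 °C for 1 h. Sterols were extracted into n-heptane/water. Ergosterol content is expressed relative to untreated control cells.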

Candida albicans [3] = assay: Antifungal activity against clinical isolates of Candida albicans 2323 at MIC after 48 hrs by disc diffusion assay; procedure, shortened: as §1
Candida albicans [4] = assay: Inhibition of ergosterol biosynthesis in Candida albicans 2367 assessed as ergosterol content at MIC after 16 hrs by spectrophotometer analysis; set-up: scale not given: the % may be the effect or the level left; procedure, shortened: as §2
Candida albicans [5] = assay: Inhibition of ergosterol biosynthesis in Candida albicans ATCC 10261 assessed as ergosterol content at 1/2 MIC after 16 hrs by spectrophotometer analysis; set-up: scale not given: the % may be the effect or the level left; procedure, shortened: as §2
Candida tropicalis [6] = assay: Antifungal activity against clinical isolates of Candida tropicalis 2029 by broth microdilution assay
Procedure, shortened: (§3)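 CLSI M27-A3 broth microdilution. Compounds diluted to 1 mg/ml in 1% DMSO. Fluconazole (1 mg/ml) served as positive control, 1% DMSO as vehicle control, with media and culture controls. Triplicate at each concentration, repeated thrice. Inocula came from YPDA stocks subcultured in broth for 48 h at 37 °C.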

Candida albicans [7] = assay: Antifungal activity against clinical isolates of Candida albicans 2323 at half MIC after 48 hrs by disc diffusion assay; procedure, shortened: as §1
Candida tropicalis [8] = assay: Antifungal activity against clinical isolates of Candida tropicalis 2029 at 2 times MIC after 48 hrs by disc diffusion assay; procedure, shortened: as §1
Candida albicans [9] = assay: Inhibition of ergosterol biosynthesis in Candida albicans 2367 assessed as ergosterol content at 1/2 MIC after 16 hrs by spectrophotometer analysis; set-up: scale not given: the % may be the effect or the level left; procedure, shortened: as §2
Candida albicans [10] = assay: Inhibition of ergosterol biosynthesis in Candida albicans 2779 assessed as ergosterol content at 1/2 MIC after 16 hrs by spectrophotometer analysis; set-up: scale not given: the % may be the effect or the level left; procedure, shortened: as §2
Candida tropicalis [11] = assay: Antifungal activity against clinical isolates of Candida tropicalis 2356 by broth microdilution assay; procedure, shortened: as §3
Candida tropicalis [12] = assay: Antifungal activity against Candida tropicalis ATCC 750 at MIC after 48 hrs by disc diffusion assay; procedure, shortened: as §1
Candida tropicalis [13] = assay: Antifungal activity against clinical isolates of Candida tropicalis 2029 at MIC after 48 hrs by disc diffusion assay; procedure, shortened: as §1
Candida tropicalis [14] = assay: Antifungal activity against Candida tropicalis ATCC 750 at 2 times MIC after 48 hrs by disc diffusion assay; procedure, shortened: as §1
Candida albicans [15] = assay: Antifungal activity against Candida albicans ATCC 10261 at half MIC after 48 hrs by disc diffusion assay; procedure, shortened: as §1
Candida albicans [16] = assay: Inhibition of ergosterol biosynthesis in Candida albicans ATCC 10261 assessed as ergosterol content at MIC after 16 hrs by spectrophotometer analysis; set-up: scale not given: the % may be the effect or the level left; procedure, shortened: as §2
Candida albicans [17] = assay: Cytotoxicity against clinical isolates of Candida albicans 2323 at MIC after 24 hrs by WST1 assay
Procedure, shortened: (§4)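 Candida cells were exposed to MIC and sub-MIC levels for 24 h in microplates, then to WST-1/CEC dye for 30 min at 37 °C. Plates were shaken 1 min and the reaction stopped with 1% SDS. Formazan was read at 450 nm. % cytotoxicity = 100 × (cell control − experimental)/cell control. Triplicates, mean ± SD.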

Candida tropicalis [18] = assay: Antifungal activity against Candida tropicalis ATCC 750 by broth microdilution assay; procedure, shortened: as §3
Candida albicans [19] = assay: Antifungal activity against clinical isolates of Candida albicans 2323 at 2 times MIC after 48 hrs by disc diffusion assay; procedure, shortened: as §1
Candida albicans [20] = assay: Antifungal activity against clinical isolates of Candida albicans 2367 at half MIC after 48 hrs by disc diffusion assay; procedure, shortened: as §1
Candida albicans [21] = assay: Inhibition of ergosterol biosynthesis in Candida albicans 2323 assessed as ergosterol content at 1/2 MIC after 16 hrs by spectrophotometer analysis; set-up: scale not given: the % may be the effect or the level left; procedure, shortened: as §2
Candida albicans [22] = assay: Antifungal activity against clinical isolates of Candida albicans 2367 at 2 times MIC after 48 hrs by disc diffusion assay; procedure, shortened: as §1
Candida albicans [23] = assay: Antifungal activity against clinical isolates of Candida albicans 2779 at MIC after 48 hrs by disc diffusion assay; procedure, shortened: as §1
Candida albicans [24] = assay: Antifungal activity against clinical isolates of Candida albicans 2367 by broth microdilution assay; procedure, shortened: as §3
Candida tropicalis [25] = assay: Inhibition of ergosterol biosynthesis in Candida tropicalis 2029 assessed as ergosterol content at 1/2 MIC after 16 hrs by spectrophotometer analysis; set-up: scale not given: the % may be the effect or the level left; procedure, shortened: as §2
Candida tropicalis [26] = assay: Cytotoxicity against clinical isolates of Candida tropicalis 2029 at MIC after 24 hrs by WST1 assay; procedure, shortened: as §4
Candida albicans [27] = assay: Antifungal activity against clinical isolates of Candida albicans 2323 by broth microdilution assay; procedure, shortened: as §3
Candida tropicalis [28] = assay: Inhibition of ergosterol biosynthesis in Candida tropicalis ATCC 750 assessed as ergosterol content at 1/2 MIC after 16 hrs by spectrophotometer analysis; set-up: scale not given: the % may be the effect or the level left; procedure, shortened: as §2
Candida albicans [29] = assay: Antifungal activity against clinical isolates of Candida albicans 2779 at half MIC after 48 hrs by disc diffusion assay; procedure, shortened: as §1
Candida albicans [30] = assay: Antifungal activity against Candida albicans ATCC 10261 at 2 times MIC after 48 hrs by disc diffusion assay; procedure, shortened: as §1
Candida albicans [31] = assay: Inhibition of ergosterol biosynthesis in Candida albicans 2779 assessed as ergosterol content at MIC after 16 hrs by spectrophotometer analysis; set-up: scale not given: the % may be the effect or the level left; procedure, shortened: as §2
Candida tropicalis [32] = assay: Antifungal activity against Candida tropicalis ATCC 750 at half MIC after 48 hrs by disc diffusion assay; procedure, shortened: as §1
Candida albicans [33] = assay: Cytotoxicity against clinical isolates of Candida albicans 2779 at 1/4 MIC after 24 hrs by WST1 assay; procedure, shortened: as §4
Candida tropicalis [34] = assay: Inhibition of ergosterol biosynthesis in Candida tropicalis 2356 assessed as ergosterol content at MIC after 16 hrs by spectrophotometer analysis; set-up: scale not given: the % may be the effect or the level left; procedure, shortened: as §2
Candida albicans [35] = assay: Antifungal activity against clinical isolates of Candida albicans 2779 at 2 times MIC after 48 hrs by disc diffusion assay; procedure, shortened: as §1
Candida albicans [36] = assay: Antifungal activity against clinical isolates of Candida albicans 2779 by broth microdilution assay; procedure, shortened: as §3
Candida tropicalis [37] = assay: Inhibition of ergosterol biosynthesis in Candida tropicalis 2356 assessed as ergosterol content at 1/2 MIC after 16 hrs by spectrophotometer analysis; set-up: scale not given: the % may be the effect or the level left; procedure, shortened: as §2
Candida albicans [38] = assay: Antifungal activity against Candida albicans ATCC 10261 at MIC after 48 hrs by disc diffusion assay; procedure, shortened: as §1
Candida tropicalis [39] = assay: Antifungal activity against clinical isolates of Candida tropicalis 2356 at half MIC after 48 hrs by disc diffusion assay; procedure, shortened: as §1
Candida tropicalis [40] = assay: Antifungal activity against clinical isolates of Candida tropicalis 2356 at 2 times MIC after 48 hrs by disc diffusion assay; procedure, shortened: as §1
Candida albicans [41] = assay: Inhibition of ergosterol biosynthesis in Candida albicans 2323 assessed as ergosterol content at MIC after 16 hrs by spectrophotometer analysis; set-up: scale not given: the % may be the effect or the level left; procedure, shortened: as §2
Candida albicans [42] = assay: Antifungal activity against clinical isolates of Candida albicans 2367 at MIC after 48 hrs by disc diffusion assay; procedure, shortened: as §1
Candida tropicalis [43] = assay: Inhibition of ergosterol biosynthesis in Candida tropicalis ATCC 750 assessed as ergosterol content at MIC after 16 hrs by spectrophotometer analysis; set-up: scale not given: the % may be the effect or the level left
Procedure, shortened: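 Cells were harvested, washed, and wet pellet weight recorded. Pellets were saponified in 3 mL 25% alcoholic KOH at 85 °C for 1 h, then sterols extracted into n-heptane. Ergosterol is expressed relative to untreated control cells.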

Candida tropicalis [44] = assay: Antifungal activity against clinical isolates of Candida tropicalis 2356 at MIC after 48 hrs by disc diffusion assay; procedure, shortened: as §1
Candida albicans [45] = assay: Antifungal activity against Candida albicans ATCC 10261 by broth microdilution assay; procedure, shortened: as §3

Structure (SMILES): CCc1ccnc(-c2nccn2Cc2nnc(-c3ccccc3OC(C)=O)o2)c1
- inhibition zone (IZ) (Candida tropicalis [1]): 1 mm
- Activity (Candida tropicalis [2]): 87%
- inhibition zone (IZ) (Candida albicans [3]): 6 mm
- Activity (Candida albicans [4]): 89%
- Activity (Candida albicans [5]): 51%
- MIC (Candida tropicalis [6]): 16 µg/mL (≈ 41.1 µM)
- inhibition zone (IZ) (Candida albicans [7]): 2 mm
- inhibition zone (IZ) (Candida tropicalis [8]): 10 mm
- Activity (Candida albicans [9]): 52%
- Activity (Candida albicans [10]): 52%
- MIC (Candida tropicalis [11]): 32 µg/mL (≈ 82.2 µM)
- inhibition zone (IZ) (Candida tropicalis [12]): 9 mm
- inhibition zone (IZ) (Candida tropicalis [13]): 5 mm
- inhibition zone (IZ) (Candida tropicalis [14]): 14 mm
- inhibition zone (IZ) (Candida albicans [15]): 5 mm
- Activity (Candida albicans [16]): 100%
- Activity (Candida albicans [17]): 60.62%
- MIC (Candida tropicalis [18]): 4 µg/mL (≈ 10.3 µM)
- inhibition zone (IZ) (Candida albicans [19]): 11 mm
- inhibition zone (IZ) (Candida albicans [20]): 3 mm
- Activity (Candida albicans [21]): 42%
- inhibition zone (IZ) (Candida albicans [22]): 12 mm
- inhibition zone (IZ) (Candida albicans [23]): 11 mm
- MIC (Candida albicans [24]): 8 µg/mL (≈ 20.5 µM)
- Activity (Candida tropicalis [25]): 53%
- Activity (Candida tropicalis [26]): 60.62%
- MIC (Candida albicans [27]): 16 µg/mL (≈ 41.1 µM)
- Activity (Candida tropicalis [28]): 47%
- inhibition zone (IZ) (Candida albicans [29]): 3 mm
- inhibition zone (IZ) (Candida albicans [30]): 16 mm
- Activity (Candida albicans [31]): 93%
- inhibition zone (IZ) (Candida tropicalis [32]): 3 mm
- Activity (Candida albicans [33]): 7.31%
- Activity (Candida tropicalis [34]): 91%
- inhibition zone (IZ) (Candida albicans [35]): 13 mm
- MIC (Candida albicans [36]): 16 µg/mL (≈ 41.1 µM)
- Activity (Candida tropicalis [37]): 48%
- inhibition zone (IZ) (Candida albicans [38]): 11 mm
- inhibition zone (IZ) (Candida tropicalis [39]): 2 mm
- inhibition zone (IZ) (Candida tropicalis [40]): 11 mm
- Activity (Candida albicans [41]): 91%
- inhibition zone (IZ) (Candida albicans [42]): 8 mm
- Activity (Candida tropicalis [43]): 100%
- inhibition zone (IZ) (Candida tropicalis [44]): 6 mm
- MIC (Candida albicans [45]): 2 µg/mL (≈ 5.14 µM)
